The record followed here is ChEMBL document CHEMBL3271997, “Reactions of 2-acyloxyisobutyryl halides with nucleosides. 6. Synthesis and biological evaluation of some 3'-acyl derivatives of 2,2'-anhydro-1-(beta-D-arabinofuranosyl)cytosine hydrochloride” (J Med Chem, 1976).

Calls of active or inactive are those of the source. The rule behind the calls is not given here. A value given as a limit tells only on which side of the number the result lay.

One data set deals with Vaccinia virus. The experiment in a line: Antiviral activity against Vaccinia virus IHD infected in African green monkey BGM cells after 6 days by plaque reduction assay. To be noted: Orthopoxvirus vaccinia, 144 h, read-out: ED50 (the source's name). Type of data set: functional. (In a plaque reduction assay, fewer plaques than in the control indicate reduced infectivity or spread.)

Another data set relates to Herpesviridae sp. The experiment in a line: Antiviral activity against Herpes simplex virus HF infected in African green monkey BGM cells after 6 days by plaque reduction assay. Type of data set: functional. To be noted: 144 h, read-out: ED50 (the source's name). The essentials:
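Quantitative plaque reduction assay. Confluent BGM monolayers were infected with 100-200 pfu of HSV (HF strain) and overlaid with 1.25% agar in MEM with 2.0% bovine serum containing graded compound concentrations. A second overlay with neutral red (1:20000) was added on day 4, and plaques were counted on day 6. ED50, the μM concentration giving 50% plaque reduction, was taken from a probability plot of % inhibition against concentration.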

For data set [1], the system named is L1210. As to the kind of experiment: Antitumor activity against mouse L1210 cells allografted in BDF1 mouse assessed as increase in life span at 1000 mg/kg, ip administered as single dose 24 hrs post-implantation measured up to 30 days relative to control. Type of data set: functional. Conditions: route intraperitoneal. The essentials:
(§1)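 BDF1 mice inoculated ip with 1-2 × 10⁵ L1210 cells; 24 h later a single ip dose given as solution or suspension in aqueous 0.9% NaCl, 0.4% polysorbate 80, 0.5% low-viscosity sodium carboxymethylcellulose, 0.9% benzyl alcohol. Mice held on normal diet for 30 days. Groups of eight to ten animals; percent increase in life span versus untreated infected controls, with 30-day survivors counted.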

The next data set has as its system HeLa. The experiment in a line: Cytotoxicity against human HeLa cells after 48 hrs by Coulter counting analysis. Conditions: read-out: ED50 (the source's name). The format is functional. A digest of the protocol: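 HeLa cells (10⁵) were grown for 2 days at 37° in MEM with 10% bovine serum. The medium was then replaced with fresh medium containing serial compound dilutions. After 48 h, cells were dispersed with 0.02% trypsin and 0.04% versene and counted on a Coulter counter. The result is expressed as ED50 in μg/ml.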

Data set [2] relates to L1210. The experiment in a line: Antitumor activity against mouse L1210 cells allografted in BDF1 mouse assessed as increase in life span at 200 mg/kg, ip administered as single dose 24 hrs post-implantation measured up to 30 days relative to control. Type of data set: functional. Conditions: route intraperitoneal. A digest of the protocol:
as §1

Data set [3] has as its system L1210. As to the kind of experiment: Antitumor activity against mouse L1210 cells allografted in BDF1 mouse assessed as survival at 200 mg/kg, ip administered as single dose 24 hrs post-implantation after 30 days. Type of data set: functional, organism-based. Also on record: dose 200 mg/kg. A digest of the protocol:
(§2)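 BDF1 mice were inoculated ip with 1-2 × 10⁵ L1210 cells. After 24 h, one ip dose was given as a solution or suspension in aqueous 0.9% NaCl, 0.4% polysorbate 80, 0.5% low-viscosity Na carboxymethylcellulose and 0.9% benzyl alcohol. Mice were followed for 30 days, with 8-10 per group. The read-out is % increase in life span versus infected controls, plus the count of 30-day survivors.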

In data set [4] the test system is Mus musculus. As to the kind of experiment: Toxicity in BDF1 mouse allografted with mouse L1210 cells assessed as reduction in survival at 1000 mg/kg, ip administered as single dose 24 hrs post-implantation measured up to 30 days relative to control. Type of data set: organism-based. Also on record: dose 1000 mg/kg, route intraperitoneal. To be noted: in vivo. The essentials:
as §1

Data set [5] concerns Mus musculus. As to the kind of experiment: Toxicity in BDF1 mouse allografted with mouse L1210 cells assessed as reduction in average life span at 1000 mg/kg, ip administered as single dose 24 hrs post-implantation measured up to 30 days relative to control. The format is organism-based. Also on record: dose 1000 mg/kg, route intraperitoneal. To be noted: in vivo. A digest of the protocol: as §2

The subject of data set [6] is L1210. The experiment in a line: Antitumor activity against mouse L1210 cells allografted in BDF1 mouse assessed as survival at 1000 mg/kg, ip administered as single dose 24 hrs post-implantation after 30 days. Type of data set: functional, organism-based. Also on record: dose 1000 mg/kg. The essentials:
as §2

The subject of data set [7] is Mus musculus. As to the kind of experiment: Toxicity in BDF1 mouse allografted with mouse L1210 cells assessed as reduction in survival at 500 mg/kg, ip administered as single dose 24 hrs post-implantation measured up to 30 days relative to control. The format is organism-based. Also on record: dose 500 mg/kg, route intraperitoneal. Conditions: in vivo. A digest of the protocol:
as §1

The test system of data set [8] is Mus musculus. The experiment in a line: Toxicity in BDF1 mouse allografted with mouse L1210 cells assessed as reduction in average life span at 500 mg/kg, ip administered as single dose 24 hrs post-implantation measured up to 30 days relative to control. The format is organism-based. Also on record: dose 500 mg/kg, route intraperitoneal. Conditions: in vivo. A digest of the protocol:
as §2

`CCCCCCCCCCCCCCCCCCCCCC(=O)O[C@H]1[C@@H]2Oc3nc(=N)ccn3[C@@H]2O[C@@H]1CO.Cl`: the figures for the EC50 in the data set with Vaccinia virus, in the data set with Herpesviridae sp. and in the data set with HeLa were 18.5 µM, more than 30 µM and 0.38 mg/L, respectively. The ILS at 1000 mg/kg with L1210 [1] was more than 240%. Further, the ILS at 200 mg/kg in the data set on L1210 [2] is more than 169%.
As for `C=CCCCCCCCCC(=O)O[C@H]1[C@@H]2Oc3nc(=N)ccn3[C@@H]2O[C@@H]1CO.Cl`, the EC50 was determined as 0.51 µM in the data set with Vaccinia virus, 1.2 µM in the data set with Herpesviridae sp. and 0.05 mg/L with HeLa. Also, the ILS at 200 mg/kg in the data set on L1210 [2] was 38%. For the same compound, the outcome with L1210 [3] was inactive.
For `Cl.N=c1ccn2c(n1)O[C@H]1[C@H](OC(=O)Cc3ccccc3)[C@@H](CO)O[C@H]12`, the EC50 with Vaccinia virus is 0.56 µM; with Herpesviridae sp. it was 0.56 µM; in the data set on HeLa it was 0.07 mg/L. Moreover, the ILS at 200 mg/kg in the data set on L1210 [2] was found to be 33%. Moreover, the outcome with L1210 [3] was inactive.
With `CCC(=O)O[C@H]1[C@@H]2Oc3nc(=N)ccn3[C@@H]2O[C@@H]1CO.Cl`, the EC50 amounted to 0.6 µM in the data set on Vaccinia virus, 2.55 µM with Herpesviridae sp. and 0.1 mg/L in the data set on HeLa. Moreover, the ILS at 200 mg/kg in the data set with L1210 [2] was found to be 29%. Further, in the data set with L1210 [3], the outcome was inactive.
Consider `CCCCCCCCCCCCCCCC(=O)O[C@H]1[C@@H]2Oc3nc(=N)ccn3[C@@H]2O[C@@H]1CO.Cl`, for which the EC50 in the data set with Vaccinia virus is 1.2 µM; in the data set with Herpesviridae sp. it was 5.5 µM; with HeLa it was 0.2 mg/L. For the same compound, the Activity result in the data set on Mus musculus [4] was “Toxic”. The ILS in the data set on Mus musculus [5] is on record as -20%. Moreover, the ILS at 200 mg/kg in the data set on L1210 [2] was more than 191%.
Consider `CCCCCCCCCCCCCCCCCC(=O)O[C@H]1[C@@H]2Oc3nc(=N)ccn3[C@@H]2O[C@@H]1CO.Cl`, for which the figures for the EC50 in the data set with Vaccinia virus, with Herpesviridae sp. and in the data set with HeLa were 1.6 µM, 5.45 µM and 0.22 mg/L, respectively. In addition, the ILS at 1000 mg/kg in the data set with L1210 [1] is more than 257%. In the data set with L1210 [6], the outcome was Active. In the data set with L1210 [2], the ILS at 200 mg/kg came to 115%. Besides, the outcome in the data set on L1210 [3] was inactive.
Consider `CCCCCC(=O)O[C@H]1[C@@H]2Oc3nc(=N)ccn3[C@@H]2O[C@@H]1CO.Cl`, for which the EC50 in the data set on Vaccinia virus was 0.23 µM; with Herpesviridae sp., 1.55 µM; in the data set on HeLa, 0.1 mg/L. For the same compound, the ILS at 200 mg/kg in the data set on L1210 [2] is 40%. For the same compound, the result in the data set on L1210 [3] was inactive.
Take `CCCCCCCC(=O)O[C@H]1[C@@H]2Oc3nc(=N)ccn3[C@@H]2O[C@@H]1CO.Cl`: the EC50 was 0.19 µM in the data set on Vaccinia virus, 0.72 µM in the data set with Herpesviridae sp. and 0.1 mg/L with HeLa. Further, the Activity result in the data set with Mus musculus [4] and with Mus musculus [7] was “Toxic” throughout. Further, the ILS is given as -100% in the data set with Mus musculus [5] and -93% in the data set with Mus musculus [8]. For the same compound, the ILS at 200 mg/kg in the data set on L1210 [2] was 34%.
On to `CCCCCCCCCCCCCCCCCCCC(=O)O[C@H]1[C@@H]2Oc3nc(=N)ccn3[C@@H]2O[C@@H]1CO.Cl`, for which the results for the EC50 in the data set with Vaccinia virus, in the data set on Herpesviridae sp. and in the data set with HeLa were more than 30 µM, more than 30 µM and 0.22 mg/L, respectively. Also, in the data set with L1210 [1], the ILS at 1000 mg/kg was more than 266%. The outcome in the data set on L1210 [6] was Active. Moreover, in the data set with L1210 [2], the ILS at 200 mg/kg was more than 281%.
As to `CCCCCCCCCCC(=O)O[C@H]1[C@@H]2Oc3nc(=N)ccn3[C@@H]2O[C@@H]1CO.Cl`, the EC50 in the data set with Vaccinia virus was 0.19 µM; in the data set with Herpesviridae sp., 0.46 µM; in the data set with HeLa it was 0.06 mg/L. Besides, the ILS at 200 mg/kg with L1210 [2] is 87%. The result with L1210 [3] was inactive.
As to `CC(=O)O[C@H]1[C@@H]2Oc3nc(=N)ccn3[C@@H]2O[C@@H]1CO.Cl`, the EC50 with Vaccinia virus turned out to be 0.73 µM; in the data set with Herpesviridae sp., 2.25 µM; in the data set with HeLa, 0.18 mg/L. In addition, in the data set on L1210 [1], the ILS at 1000 mg/kg came to 87%. In addition, the result with L1210 [6] and in the data set with L1210 [3] was inactive. Further, the ILS at 200 mg/kg in the data set with L1210 [2] turned out to be 37%.
`CC(C)C(=O)O[C@H]1[C@@H]2Oc3nc(=N)ccn3[C@@H]2O[C@@H]1CO.Cl`: the values for the EC50 in the data set with Vaccinia virus, with Herpesviridae sp. and in the data set on HeLa were 1.55 µM, 8.8 µM and 0.2 mg/L, respectively. In the data set on L1210 [2], the ILS at 200 mg/kg was 22%. For the same compound, the outcome with L1210 [3] was inactive.
`CCCCCCCC/C=C\CCCCCCCCCCCC(=O)O[C@H]1[C@@H]2Oc3nc(=N)ccn3[C@@H]2O[C@@H]1CO.Cl`: the results for the EC50 with Vaccinia virus, in the data set on Herpesviridae sp. and with HeLa were 30 µM, more than 30 µM and 0.18 mg/L, respectively. Moreover, in the data set with L1210 [2], the ILS at 200 mg/kg was more than 269%.
For `CCCC(=O)O[C@H]1[C@@H]2Oc3nc(=N)ccn3[C@@H]2O[C@@H]1CO.Cl`, the EC50 in the data set on Vaccinia virus turned out to be 0.59 µM; in the data set on Herpesviridae sp., 2.05 µM; with HeLa, 0.12 mg/L. Further, the ILS at 200 mg/kg in the data set on L1210 [2] was 30%. In addition, the outcome in the data set on L1210 [3] was inactive.
In the same order, the values of `CCCCCCCCC(=O)O[C@H]1[C@@H]2Oc3nc(=N)ccn3[C@@H]2O[C@@H]1CO.Cl` are 0.29 µM, 0.4 µM, 0.05 mg/L, 33% and “inactive”.
In the same order, the values of `CCCCCCCCCC(=O)O[C@H]1[C@@H]2Oc3nc(=N)ccn3[C@@H]2O[C@@H]1CO.Cl` are 0.15 µM, 1.05 µM, 0.2 mg/L, 35% and “inactive”.
In the same order, the values of `CCCCCCCCCCCC(=O)O[C@H]1[C@@H]2Oc3nc(=N)ccn3[C@@H]2O[C@@H]1CO.Cl` are 0.64 µM, 0.64 µM, 0.1 mg/L, 40% and “inactive”.
In the case of `Cl.N=c1ccn2c(n1)O[C@H]1[C@H](OC(=O)c3ccccc3)[C@@H](CO)O[C@H]12`, the values for the EC50 in the data set with Vaccinia virus, in the data set on Herpesviridae sp. and in the data set with HeLa were 5.9 µM, 8.2 µM and 0.2 mg/L, respectively. Also, the ILS at 200 mg/kg with L1210 [2] is 17%. Besides, the result in the data set on L1210 [3] was inactive.
In the same order, the values of `CCCCCCCC/C=C\CCCCCCCC(=O)O[C@H]1[C@@H]2Oc3nc(=N)ccn3[C@@H]2O[C@@H]1CO.Cl` are 0.67 µM, 1.2 µM, 0.08 mg/L, 72% and “inactive”.
Regarding `CCCCCCCC/C=C/CCCCCCCC(=O)O[C@H]1[C@@H]2Oc3nc(=N)ccn3[C@@H]2O[C@@H]1CO.Cl`, the EC50 with Vaccinia virus came to 0.9 µM; in the data set with Herpesviridae sp., 1.9 µM; with HeLa, 0.09 mg/L. In addition, the ILS at 200 mg/kg in the data set on L1210 [2] was more than 162%.
